Measurements reported in ChEMBL document CHEMBL4219164, “Design, synthesis and biological evaluation of novel 3-substituted pyrazolopyrimidine derivatives as potent Bruton's tyrosine kinase (BTK) inhibitors” (Bioorg Med Chem, 2018).

How the values were obtained:
[1] = biological target: Tyrosine-protein kinase BTK (Homo sapiens, UniProt Q06187); assay: Inhibition of full length human N-terminal GST-tagged BTK (2 to 659 residues) expressed in baculovirus expression system using biotinylated substrate after 50 mins by HTRF assay
Ramos = assay: Antiproliferative activity against human Ramos cells after 48 hrs by CCK8-based assay; type: functional, cell-based
Raji = assay: Antiproliferative activity against human Raji cells after 48 hrs by CCK8-based assay; type: functional, cell-based
How it was run: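 CCK-8 viability readout. Cells were seeded at 2000–3000 per well and held 24 h at 37 °C in 5% CO2, then exposed to compound at five concentrations within 1.25–40 μM, each in triplicate. CCK-8 was added for a further 1–4 h and absorbance read at 450 nm, with cell number set to give 0.5–1.2. IC50 was taken as the mean of at least three experiments.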

Chain of Tyrosine-protein kinase BTK (Q06187 whole entry, the tested form may be a part): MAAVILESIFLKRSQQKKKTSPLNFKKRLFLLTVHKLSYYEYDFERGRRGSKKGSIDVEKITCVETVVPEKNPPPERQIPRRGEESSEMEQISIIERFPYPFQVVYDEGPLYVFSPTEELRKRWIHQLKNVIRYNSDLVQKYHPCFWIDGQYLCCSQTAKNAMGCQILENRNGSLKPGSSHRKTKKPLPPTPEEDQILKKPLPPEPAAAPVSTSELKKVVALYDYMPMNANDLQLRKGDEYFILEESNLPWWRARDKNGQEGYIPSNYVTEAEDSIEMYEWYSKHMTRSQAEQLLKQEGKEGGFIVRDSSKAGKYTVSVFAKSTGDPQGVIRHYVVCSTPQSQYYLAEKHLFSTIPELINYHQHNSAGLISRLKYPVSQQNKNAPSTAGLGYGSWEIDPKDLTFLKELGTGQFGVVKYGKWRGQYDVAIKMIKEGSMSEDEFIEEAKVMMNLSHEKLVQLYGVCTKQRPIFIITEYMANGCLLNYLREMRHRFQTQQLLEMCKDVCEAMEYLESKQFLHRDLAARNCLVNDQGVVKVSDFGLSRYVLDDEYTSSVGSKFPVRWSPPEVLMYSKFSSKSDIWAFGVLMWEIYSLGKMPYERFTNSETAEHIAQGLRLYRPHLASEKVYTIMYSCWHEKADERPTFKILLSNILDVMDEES

SMILES	IC50 [1]	IC50 (Ramos)	IC50 (Raji)
C=CC(=O)N1CCC[C@@H](n2nc(C#CCCOc3ccccc3)c3c(N)ncnc32)C1	39.8 nM	–	–
C=CC(=O)N1CCC[C@@H](n2nc(C#CCOc3ccccc3OC)c3c(N)ncnc32)C1	38.2 nM	–	–
C=CC(=O)N1CCC[C@@H](n2nc(-c3ccc(Oc4ccccc4)cc3)c3c(N)ncnc32)C1 [IBRUTINIB]	–	–	1490 nM
C=CC(=O)N1CCC[C@@H](n2nc(C#CCOc3ccccc3C)c3c(N)ncnc32)C1	49.2 nM	–	–
C=CC(=O)N1CCC[C@@H](n2nc(C#CCOc3cccc(C(C)C)c3)c3c(N)ncnc32)C1	45.4 nM	–	–
C=CC(=O)N1CCC[C@@H](n2nc(C#CCOc3cccc(C(F)(F)F)c3)c3c(N)ncnc32)C1	209 nM	–	–
C=CC(=O)N1CCC[C@@H](n2nc(C#CCOc3ccc(OC)cc3)c3c(N)ncnc32)C1	89.6 nM	–	–
C=CC(=O)N1CCC[C@@H](n2nc(C#CCc3ccccc3)c3c(N)ncnc32)C1	102 nM	–	–

Further lines, results first:

IC50 [1]	IC50 (Ramos)	IC50 (Raji)	SMILES
7.95 nM	8910 nM	1800 nM	C=CC(=O)N1CCC[C@@H](n2nc(C#CCOc3ccccc3)c3c(N)ncnc32)C1
18.1 nM	> 40000 nM	2280 nM	C=CC(=O)N1CCC[C@@H](n2nc(C#CCOc3cccc(Cl)c3)c3c(N)ncnc32)C1
11 nM	37200 nM	2720 nM	C=CC(=O)N1CCC[C@@H](n2nc(C#CCSc3ccccc3)c3c(N)ncnc32)C1
26.9 nM	–	–	C=CC(=O)N1CCC[C@@H](n2nc(C#CCOc3ccc(C)cc3)c3c(N)ncnc32)C1
23.2 nM	14600 nM	> 40000 nM	C=CC(=O)N1CCC[C@@H](n2nc(/C=C\COc3ccccc3)c3c(N)ncnc32)C1
9.84 nM	> 40000 nM	1690 nM	C=CC(=O)N1CCC[C@@H](n2nc(C#CCOc3cccc(OC)c3)c3c(N)ncnc32)C1
20.8 nM	–	–	C=CC(=O)N1CCC[C@@H](n2nc(C#CCOc3cccc(C)c3)c3c(N)ncnc32)C1
18.1 nM	18200 nM	> 40000 nM	C=CC(=O)N1CCC[C@@H](n2nc(C#CCNc3ccccc3)c3c(N)ncnc32)C1
11.3 nM	–	–	C=CC(=O)N1CCC[C@@H](n2nc(/C=C/COc3ccccc3)c3c(N)ncnc32)C1
15.9 nM	> 40000 nM	1620 nM	C=CC(=O)N1CCC[C@@H](n2nc(C#CCCc3ccccc3)c3c(N)ncnc32)C1
22.2 nM	–	–	C=CC(=O)N1CCC[C@@H](n2nc(CCCOc3ccccc3)c3c(N)ncnc32)C1
